# Measured values reported in BindingDB's records for doi:10.1016/j.bmcl.2007.03.055 (Pharmacopeia Drug Discovery, 2007).
# pIC50: −log10 of the molar value.
# Target: Amyloid-beta precursor protein (Homo sapiens, UniProt P05067)
# Assay: Inhibition of gamma-secretase
# Summary of the method: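 Membrane preparation (5.0 µg total protein, in 20 mM Hepes pH 5.0, 5 mM EDTA) incubated 2 h at 37 °C with compound serially diluted in DMSO then in start buffer (Hepes pH 7.5, 5 mM EDTA); 2% DMSO final. Quenched with Tris/NaCl/BSA/Triton mix carrying biotin-W02 and Europium-labelled G2-10 (both Aβ40-specific) plus allophycocyanin-streptavidin. Signal developed 2–16 h at room temperature; HTRF at 665 nm. IC50 as mean of ≥2 determinations.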
# Amyloid-beta precursor protein, sequence (P05067 whole entry): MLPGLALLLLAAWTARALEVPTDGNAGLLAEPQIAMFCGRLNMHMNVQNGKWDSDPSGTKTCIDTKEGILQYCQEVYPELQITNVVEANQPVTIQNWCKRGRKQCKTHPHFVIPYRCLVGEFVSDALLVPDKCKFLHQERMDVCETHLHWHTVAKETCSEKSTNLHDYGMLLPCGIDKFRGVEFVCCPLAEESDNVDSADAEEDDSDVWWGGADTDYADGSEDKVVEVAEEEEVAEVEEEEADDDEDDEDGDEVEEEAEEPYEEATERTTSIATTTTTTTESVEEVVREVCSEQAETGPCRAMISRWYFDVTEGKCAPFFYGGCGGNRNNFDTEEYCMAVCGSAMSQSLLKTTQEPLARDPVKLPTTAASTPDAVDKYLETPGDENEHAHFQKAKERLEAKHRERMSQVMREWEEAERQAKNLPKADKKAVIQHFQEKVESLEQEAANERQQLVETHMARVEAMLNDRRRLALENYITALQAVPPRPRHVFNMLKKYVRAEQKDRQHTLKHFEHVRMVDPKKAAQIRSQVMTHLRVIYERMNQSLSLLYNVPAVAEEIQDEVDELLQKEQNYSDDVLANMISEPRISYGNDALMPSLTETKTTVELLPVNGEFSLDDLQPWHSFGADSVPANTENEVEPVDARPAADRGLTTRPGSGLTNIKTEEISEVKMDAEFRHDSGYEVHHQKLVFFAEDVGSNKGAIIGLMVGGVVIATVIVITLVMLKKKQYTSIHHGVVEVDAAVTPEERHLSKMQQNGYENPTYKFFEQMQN
row,SMILES,pIC50
1,"O=C(NCCCn1ccnc1)OCCCC1CCc2ccccc2N1S(=O)(=O)c1ccc(Cl)cc1 (stereo unspecified) [3-(1-(4-chlorophenylsulfonyl)-1,2,3,4-tetrahydroquinolin-2-yl)propyl 3-(1H-imidazol-1-yl)propylcarbamate]",7.07
2,"O=C(NCCCn1ccnc1)OCCC1CCc2ccccc2N1S(=O)(=O)c1ccc(Cl)cc1 (stereo unspecified) [2-(1-(4-chlorophenylsulfonyl)-1,2,3,4-tetrahydroquinolin-2-yl)ethyl 3-(1H-imidazol-1-yl)propylcarbamate]",6.55
3,"O=C(OCCCC1CCc2ccccc2N1S(=O)(=O)c1ccc(Cl)cc1)N1CCN(C2CCCCC2)CC1 (stereo unspecified) [3-(1-(4-chlorophenylsulfonyl)-1,2,3,4-tetrahydroquinolin-2-yl)propyl 4-cyclohexylpiperazine-1-carboxylate]",6.74
4,"CN1CCCC1CCNC(=O)OCCCC1CCc2ccccc2N1S(=O)(=O)c1ccc(Cl)cc1 (stereo unspecified) [3-(1-(4-chlorophenylsulfonyl)-1,2,3,4-tetrahydroquinolin-2-yl)propyl 2-(1-methylpyrrolidin-2-yl)ethylcarbamate]",6.66

# Now from value to compound:
row,pIC50,SMILES
1,6.27,"O=C(OC[C@H]1CC[C@@H](c2ccccc2)N1S(=O)(=O)c1ccc(Cl)cc1)N1CCN(CCO)CC1 [((2R,5S)-1-(4-chlorophenylsulfonyl)-5-phenylpyrrolidin-2-yl)methyl 4-(2-hydroxyethyl)piperazine-1-carboxylate]"
2,6.22,"CN1CCCC1CCNC(=O)OC[C@H]1CC[C@@H](c2ccccc2)N1S(=O)(=O)c1ccc(Cl)cc1 (stereo partly drawn) [((2R,5S)-1-(4-chlorophenylsulfonyl)-5-phenylpyrrolidin-2-yl)methyl 2-(1-methylpyrrolidin-2-yl)ethylcarbamate]"
